By Ki is commonly meant a dissociation constant, usually derived from enzyme kinetics or from competition with a known ligand. A low value points to higher affinity. Usually IC50 stands for the concentration that gives 50% inhibition. The inhibition is the percentage by which the read-out fell short of the control. A high value points to strong suppression.

Experiment [1] concerns the target T1, Melanocortin receptor 5 (Homo sapiens, UniProt P33032). Description: Inhibition of [125I]NDP-MSH binding to human Melanocortin 5 receptor expressed in HEK293 cells. The format is cell-based. The gist of the method: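 Competitive binding on membranes from HEK293 cells stably expressing human MC5 receptor, with [125I]NDP-MSH as the radioligand. Inhibition of radioligand binding was measured and Ki derived from more than 3 determinations.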

In experiment [2] the target is Melanocortin receptor 3 (Homo sapiens, UniProt P41968). The experiment can be described thus: Binding affinity for human melanocortin 3 receptor. The gist of the method: (§1)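 Human MC1, MC3 or MC4 receptor expressed in HEK293 cells. Membranes bearing each receptor were used in a competitive binding assay measuring inhibition of [125I]NDP-MSH binding, with inhibition curves generated.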
Chain of Melanocortin receptor 3 (P41968 whole entry): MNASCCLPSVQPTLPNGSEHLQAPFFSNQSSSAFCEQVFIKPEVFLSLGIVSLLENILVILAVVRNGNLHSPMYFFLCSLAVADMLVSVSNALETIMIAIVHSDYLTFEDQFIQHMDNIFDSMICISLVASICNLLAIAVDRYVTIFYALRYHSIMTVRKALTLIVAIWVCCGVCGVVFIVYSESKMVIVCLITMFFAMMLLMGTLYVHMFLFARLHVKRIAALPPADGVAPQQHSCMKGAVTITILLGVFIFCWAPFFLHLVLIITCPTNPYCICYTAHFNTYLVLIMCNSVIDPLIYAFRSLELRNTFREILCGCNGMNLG

Experiment [3] concerns the target T1, Melanocortin receptor 5. Description: Inhibition of human Melanocortin 5 receptor.
In experiment [4] the target is T2, Melanocyte-stimulating hormone receptor (Homo sapiens, UniProt Q01726). The experiment can be described thus: Percentage inhibition of human melanocortin 1 receptor at 10 uM.
Target sequence in this assay (Q01726 whole entry, looked up): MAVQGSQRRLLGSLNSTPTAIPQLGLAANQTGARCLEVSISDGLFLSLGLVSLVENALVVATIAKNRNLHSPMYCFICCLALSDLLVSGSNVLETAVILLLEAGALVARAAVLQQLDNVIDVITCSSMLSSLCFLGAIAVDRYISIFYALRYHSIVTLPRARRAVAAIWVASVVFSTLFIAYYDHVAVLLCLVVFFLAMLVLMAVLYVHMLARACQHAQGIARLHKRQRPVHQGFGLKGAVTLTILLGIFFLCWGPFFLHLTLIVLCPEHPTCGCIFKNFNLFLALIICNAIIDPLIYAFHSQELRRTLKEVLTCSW
In experiment [5] the target is T3, Melanocortin receptor 4 (Homo sapiens, UniProt P32245). The experiment can be described thus: Binding affinity for human melanocortin 4 receptor. The gist of the method:
as §1

In experiment [6] the target is T3, Melanocortin receptor 4. Description: Intrinsic activity as percentage of maximal melanocortin receptor 4 related cAMP production relative to alpha-MSH. The class given is functional. (cAMP levels reflect the balance of adenylyl cyclase and phosphodiesterase activity.)
In experiment [7] the target is T2, Melanocyte-stimulating hormone receptor. The experiment can be described thus: Binding affinity for human melanocortin 1 receptor. The gist of the method:
as §1
Target sequence in this assay (Q01726 whole entry): as the sequence (Q01726 whole entry, looked up) above

The structures appear in SMILES notation.

T1 sequence (P33032 whole entry): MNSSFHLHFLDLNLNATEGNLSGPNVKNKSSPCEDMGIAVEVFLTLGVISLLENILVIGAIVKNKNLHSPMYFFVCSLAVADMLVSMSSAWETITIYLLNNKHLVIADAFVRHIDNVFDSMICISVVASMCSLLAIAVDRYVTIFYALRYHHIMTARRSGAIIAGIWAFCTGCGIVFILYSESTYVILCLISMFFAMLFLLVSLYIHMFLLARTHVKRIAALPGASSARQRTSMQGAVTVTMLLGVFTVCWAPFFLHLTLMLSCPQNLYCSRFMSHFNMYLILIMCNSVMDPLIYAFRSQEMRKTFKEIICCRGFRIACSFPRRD
T3 sequence (P32245 whole entry): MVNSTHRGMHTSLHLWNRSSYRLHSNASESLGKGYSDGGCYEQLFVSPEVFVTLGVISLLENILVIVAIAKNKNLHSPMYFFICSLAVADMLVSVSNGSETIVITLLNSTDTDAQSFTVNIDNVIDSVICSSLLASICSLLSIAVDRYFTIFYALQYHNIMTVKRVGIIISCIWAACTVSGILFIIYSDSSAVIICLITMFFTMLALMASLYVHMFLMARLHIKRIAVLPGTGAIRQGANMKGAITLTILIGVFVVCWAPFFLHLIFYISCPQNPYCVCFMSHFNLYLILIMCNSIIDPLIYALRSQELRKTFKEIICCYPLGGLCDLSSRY

In experiment [1], `CN(/C(=N/c1ccc(C(=O)NCCc2ccc(Cl)cc2Cl)cc1)NC1CCCCC1)C1CCCCC1` showed a Ki of 91 nM.

Consider `CC1CC(C)CN(C(=NC2CCCCC2)Nc2ccc(C(=O)NCCc3ccc(Cl)cc3Cl)cc2)C1` (stereo not given), for which the Ki in experiment [1] came out at 144 nM.

`CC(C)(N)C/N=C(\Nc1ccc(C(=O)NCCc2ccc(Cl)cc2Cl)cc1)NC1CCCCC1`: the Ki in experiment [2] is 2400 nM; in experiment [1] it was 5.3 nM; in experiment [5] it was 1300 nM. In addition, in experiment [3], the IC50 amounted to 530 nM. The compound also returned an inhibition in experiment [4] of 27%. The same compound yielded an IA in experiment [6] of 45%.

`Cc1ccc(C)c(N2CCN(C(=NC3CCCCC3)Nc3ccc(C(=O)NCCc4ccc(Cl)cc4Cl)cc3)CC2)c1`: affinity in experiment [1] was put at a Ki of 1760 nM.

For the compound `C[C@@H]1CN[C@@H](C)CN1/C(=N/c1ccc(C(=O)NCCc2ccc(Cl)cc2Cl)cc1)NC1CCCCC1`, the Ki in experiment [2] turned out to be 2800 nM; in experiment [1], 5.9 nM; in experiment [7], 360 nM; in experiment [5], 840 nM. Further, the IC50 in experiment [3] came to 380 nM.

`CC1CN(C(=NC2CCCCC2)Nc2ccc(C(=O)NCCc3ccc(Cl)cc3Cl)cc2)CC(C)N1` (stereo not given): the Ki in experiment [2] came to 3900 nM; in experiment [1] it was 11 nM; in experiment [5] it was 590 nM. Moreover, the IC50 in experiment [3] was determined as 89 nM.

Consider `O=C(NCCc1ccc(Cl)cc1Cl)c1ccc(NC(=NC2CCCCC2)N2CCN(c3ccccc3)CC2)cc1`, for which, in experiment [1], the affinity, expressed as Ki, was 290 nM.

For `CCCN(CCC)/C(=N/c1ccc(C(=O)NCCc2ccc(Cl)cc2Cl)cc1)NC1CCCCC1`, in experiment [1], the Ki amounted to 360 nM.

Turning to `CNC1CCN(/C(=N/c2ccc(C(=O)NCCc3ccc(Cl)cc3Cl)cc2)NC2CCCCC2)C1` (stereo not given), the Ki in experiment [2] was determined as 2300 nM; in experiment [1], 36 nM; in experiment [5], 1400 nM. This compound showed an IC50 in experiment [3] of 630 nM. For the same compound, the inhibition in experiment [4] came to 27%. The same compound registered an IA in experiment [6] of 36%.

Regarding `CC1CN(/C(=N/c2ccc(C(=O)NCCc3ccc(Cl)cc3Cl)cc2)NC2CCCCC2)CC(C)N1` (stereo not given), in experiment [4], the inhibition was 23%. The compound also yielded an IA in experiment [6] of 76%.

Compound `NC1CCN(C(=NC2CCCCC2)Nc2ccc(C(=O)NCCc3ccc(Cl)cc3Cl)cc2)CC1` registered a Ki in experiment [1] of 230 nM.

Regarding `C[C@H]1CN(/C(=N/c2ccc(C(=O)NCCc3ccc(Cl)cc3Cl)cc2)NC2CCCCC2)CCN1`, the values for the Ki in experiment [2], in experiment [1] and in experiment [5] were 2800 nM, 21 nM and 580 nM, respectively. The IC50 in experiment [3] came to 380 nM. The same compound returned an inhibition in experiment [4] of 29%. Moreover, the IA in experiment [6] was 65%.

Regarding `O=C(NCCc1ccc(Cl)cc1Cl)c1ccc(N/C(=N/C2CCCCC2)N2CCNCC2)cc1`, the IA in experiment [6] came to 28%.

Take `O=C(NCCc1ccc(Cl)cc1Cl)c1ccc(NC(=NC2CCCCC2)N2CCN(c3ncccn3)CC2)cc1`: the Ki in experiment [1] amounted to 305 nM.

`O=C1CN(C(=NC2CCCCC2)Nc2ccc(C(=O)NCCc3ccc(Cl)cc3Cl)cc2)CCN1`: the Ki in experiment [1] was 560 nM.

In experiment [1], `O=C(NCCc1ccc(Cl)cc1Cl)c1ccc(NC(=NC2CCCCC2)N2CCN(Cc3ccccc3)CC2)cc1` displayed a Ki of 44 nM.

`O=C(NCCc1ccc(Cl)cc1Cl)c1ccc(NC(=NC2CCCCC2)NCc2cc(F)cc(F)c2)cc1`: the affinity in experiment [1], expressed as Ki, was 70 nM.

The compound `O=C(NCCc1ccc(Cl)cc1Cl)c1ccc(NC(=NC2CCCCC2)N2CCC(N3CCCC3)CC2)cc1` displayed a Ki in experiment [1] of 77 nM.

For `CN1CCN(/C(=N/c2ccc(C(=O)NCCc3ccc(Cl)cc3Cl)cc2)NC2CCCCC2)CC1`, the Ki in experiment [1] came to 50 nM.

As for `C[C@@H]1CN(/C(=N/c2ccc(C(=O)NCCc3ccc(Cl)cc3Cl)cc2)NC2CCCCC2)CCN1`, the inhibition in experiment [4] amounted to 25%. Also, the IA in experiment [6] was determined as 37%.

On to `C[C@@H]1CN(C(=NC2CCCCC2)Nc2ccc(C(=O)NCCc3ccc(Cl)cc3Cl)cc2)CCN1`, for which the Ki in experiment [2] was found to be 3500 nM; in experiment [1], 2.1 nM; in experiment [5], 840 nM. Moreover, the IC50 in experiment [3] turned out to be 70 nM.

As to `O=C(NCCc1ccc(Cl)cc1Cl)c1ccc(N/C(=N\C2CCNC2)NC2CCCCC2)cc1` (stereo not given), the Ki in experiment [2] amounted to 2500 nM; in experiment [1], 26 nM; in experiment [7], 1900 nM; in experiment [5] it was 1500 nM. The IC50 in experiment [3] stood at 530 nM.

The compound `CC1C(=O)NCCN1C(=NC1CCCCC1)Nc1ccc(C(=O)NCCc2ccc(Cl)cc2Cl)cc1` (stereo not given) yielded a Ki in experiment [1] of 1050 nM.

`O=C(NCCc1ccc(Cl)cc1Cl)c1ccc(NC(=NC2CCCCC2)N2CCNCC2)cc1`: the Ki in experiment [2] is 2200 nM; in experiment [1] it was 18 nM; in experiment [7] it was 400 nM; in experiment [5] it was 650 nM. The midpoint of inhibition in experiment [3], the IC50, lay at 460 nM.

In turn, `CC1CN(C(=NC2CCCCC2)Nc2ccc(C(=O)NCCc3ccc(Cl)cc3Cl)cc2)CC(C)O1` (stereo not given) returned an inhibitory constant (Ki) in experiment [1] of 350 nM.
